From ChEMBL document CHEMBL1151475, “Thiopurine drugs azathioprine and 6-mercaptopurine inhibit Mycobacterium paratuberculosis growth in vitro” (2008)

Tests used:
[1] = tested on: Mycobacterium avium subsp. paratuberculosis; test: Antituberculosis activity against Mycobacterium paratuberculosis B213 isolated from bovine assessed as minimum drug level required for killing after 56 days by MGIT 960 susceptibility test; assay type: functional
Method in brief: (§1)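 10^5 to 10^6 CFU from single-cell suspensions inoculated in duplicate into MGIT ParaTB medium with supplement and egg yolk. Drugs were at final 0.5–64.0 μg/ml, with 128.0 μg/ml added for some strains. Tubes were incubated at 37°C in MGIT 960. Inhibition is the lowest concentration giving a time to detection longer than a drug-free 1:100 inoculum control. Killing is no positive signal through 56 days.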

[2] = tested on: Mycobacterium avium subsp. paratuberculosis; test: Antituberculosis activity against Mycobacterium paratuberculosis JTC303 isolated from bovine assessed as minimum drug level required for killing after 56 days by MGIT 960 susceptibility test; assay type: functional; method in brief: as §1
[3] = tested on: Mycobacterium avium subsp. paratuberculosis; test: Antituberculosis activity against Mycobacterium paratuberculosis JTC303 isolated from bovine assessed as minimum drug level required for inhibition by MGIT 960 susceptibility test; assay type: functional; method in brief: as §1
[4] = tested on: Mycolicibacterium smegmatis; test: Antituberculosis activity against Mycobacterium smegmatis ATCC 14468 assessed as minimum drug level required for killing after 56 days by MGIT 960 susceptibility test; assay type: functional; method in brief: as §1
[5] = tested on: Mycolicibacterium smegmatis; test: Antituberculosis activity against Mycobacterium smegmatis ATCC 14468 assessed as minimum drug level required for inhibition by MGIT 960 susceptibility test; assay type: functional
Method in brief: (§2)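 MGIT ParaTB tubes were supplemented with egg yolk and inoculated in duplicate with 10^5 to 10^6 CFU from single-cell suspensions. Thiopurines were dissolved in 0.05 M NaOH in 10 mM PBS and tested at final 0.5 to 64.0 μg/ml, with 128.0 μg/ml added for some strains. Tubes ran at 37°C in the MGIT 960. The value is the lowest concentration giving a time-to-detection longer than a drug-free 1:100 inoculum control.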

[6] = tested on: Mycobacterium avium subsp. paratuberculosis; test: Antituberculosis activity against Mycobacterium paratuberculosis UCF-8 isolated from Crohn's disease patient assessed as minimum drug level required for inhibition by MGIT 960 susceptibility test; assay type: functional; method in brief: as §1
[7] = tested on: Mycobacterium avium subsp. paratuberculosis; test: Antituberculosis activity against Mycobacterium paratuberculosis UCF-4 isolated from Crohn's disease patient assessed as minimum drug level required for inhibition by MGIT 960 susceptibility test; assay type: functional; method in brief: as §1
[8] = tested on: Mycobacterium avium subsp. paratuberculosis; test: Antituberculosis activity against Mycobacterium paratuberculosis UCF-5 isolated from Crohn's disease patient assessed as minimum drug level required for killing after 56 days by MGIT 960 susceptibility test; assay type: functional; method in brief: as §1
[9] = tested on: Mycobacterium avium; test: Antituberculosis activity against Mycobacterium avium ATCC 35712 isolated from chicken assessed as minimum drug level required for inhibition by MGIT 960 susceptibility test; assay type: functional; method in brief: as §1
[10] = tested on: Mycobacterium avium subsp. paratuberculosis; test: Antituberculosis activity against Mycobacterium paratuberculosis B238 isolated from bovine assessed as minimum drug level required for killing after 56 days by MGIT 960 susceptibility test; assay type: functional; method in brief: as §1
[11] = tested on: Mycobacterium avium; test: Antituberculosis activity against Mycobacterium avium JTC981 isolated from bongo fecal sample assessed as minimum drug level required for killing within 15 days by MGIT 960 susceptibility test; assay type: functional, Feces
[12] = tested on: Enterococcus faecalis; test: Antituberculosis activity against Enterococcus faecalis ATCC 29212 isolated from human urine assessed as minimum drug level required for killing after 56 days by MGIT 960 susceptibility test; assay type: functional
[13] = tested on: Mycobacterium avium; test: Antituberculosis activity against Mycobacterium avium JTC48627 isolated from bison fecal sample assessed as minimum drug level required for inhibition by MGIT 960 susceptibility test; assay type: functional, Feces; method in brief: as §1
[14] = tested on: Mycobacterium avium; test: Antituberculosis activity against Mycobacterium avium JTC48627 isolated from bison fecal sample assessed as minimum drug level required for killing within 15 days by MGIT 960 susceptibility test; assay type: functional, Feces
[15] = tested on: Mycobacterium avium subsp. paratuberculosis; test: Antituberculosis activity against Mycobacterium paratuberculosis UCF-4 isolated from Crohn's disease patient assessed as minimum drug level required for killing after 56 days by MGIT 960 susceptibility test; assay type: functional; method in brief: as §1
[16] = tested on: Mycobacterium avium; test: Antituberculosis activity against Mycobacterium avium 104 isolated from AIDS patient assessed as minimum drug level required for killing within 15 days by MGIT 960 susceptibility test; assay type: functional
[17] = tested on: Mycobacterium avium subsp. paratuberculosis; test: Antituberculosis activity against Mycobacterium paratuberculosis B244 isolated from bovine assessed as minimum drug level required for inhibition by MGIT 960 susceptibility test; assay type: functional; method in brief: as §1
[18] = tested on: Mycobacterium avium subsp. paratuberculosis; test: Antituberculosis activity against Mycobacterium paratuberculosis B238 isolated from bovine assessed as minimum drug level required for inhibition by MGIT 960 susceptibility test; assay type: functional; method in brief: as §1
[19] = tested on: Mycobacterium avium; test: Antituberculosis activity against Mycobacterium avium 104 isolated from AIDS patient assessed as minimum drug level required for inhibition by MGIT 960 susceptibility test; assay type: functional; method in brief: as §1
[20] = tested on: Mycobacterium avium; test: Antituberculosis activity against Mycobacterium avium WSLH1544 isolated from water assessed as minimum drug level required for killing within 15 days by MGIT 960 susceptibility test; assay type: functional
[21] = tested on: Mycobacterium avium subsp. paratuberculosis; test: Antituberculosis activity against Mycobacterium paratuberculosis B236 isolated from bovine assessed as minimum drug level required for killing after 56 days by MGIT 960 susceptibility test; assay type: functional; method in brief: as §1
[22] = tested on: Mycolicibacterium phlei; test: Antituberculosis activity against Mycobacterium phlei ATCC 11758 assessed as minimum drug level required for inhibition by MGIT 960 susceptibility test; assay type: functional; method in brief: as §2
[23] = tested on: Mycobacterium avium subsp. paratuberculosis; test: Antituberculosis activity against Mycobacterium paratuberculosis UCF-7 isolated from Crohn's disease patient assessed as minimum drug level required for killing after 56 days by MGIT 960 susceptibility test; assay type: functional; method in brief: as §1
[24] = tested on: Mycobacterium avium subsp. paratuberculosis; test: Antituberculosis activity against Mycobacterium paratuberculosis B236 isolated from bovine assessed as minimum drug level required for inhibition by MGIT 960 susceptibility test; assay type: functional; method in brief: as §1
[25] = tested on: Mycobacterium avium; test: Antituberculosis activity against Mycobacterium avium ATCC 25291 isolated from chicken assessed as minimum drug level required for killing within 15 days by MGIT 960 susceptibility test; assay type: functional
[26] = tested on: Mycobacterium avium subsp. paratuberculosis; test: Antituberculosis activity against Mycobacterium paratuberculosis UCF-7 isolated from Crohn's disease patient assessed as minimum drug level required for inhibition by MGIT 960 susceptibility test; assay type: functional; method in brief: as §1
[27] = tested on: Escherichia coli; test: Antituberculosis activity against Escherichia coli ATCC 25922 clinical isolate assessed as minimum drug level required for killing after 56 days by MGIT 960 susceptibility test; assay type: functional
[28] = tested on: Mycobacterium avium; test: Antituberculosis activity against Mycobacterium avium EPA3 isolated from water assessed as minimum drug level required for killing within 15 days by MGIT 960 susceptibility test; assay type: functional
[29] = tested on: Mycobacterium avium; test: Antituberculosis activity against Mycobacterium avium ATCC 25291 isolated from chicken assessed as minimum drug level required for inhibition by MGIT 960 susceptibility test; assay type: functional; method in brief: as §1
[30] = tested on: Mycobacterium avium subsp. paratuberculosis; test: Antituberculosis activity against Mycobacterium paratuberculosis B213 isolated from bovine assessed as minimum drug level required for inhibition by MGIT 960 susceptibility test; assay type: functional; method in brief: as §1
[31] = tested on: Enterococcus faecalis; test: Antituberculosis activity against Enterococcus faecalis ATCC 29212 isolated from human urine assessed as minimum drug level required for inhibition by MGIT 960 susceptibility test; assay type: functional
[32] = tested on: Mycobacterium avium subsp. paratuberculosis; test: Antituberculosis activity against Mycobacterium paratuberculosis B244 isolated from bovine assessed as minimum drug level required for killing after 56 days by MGIT 960 susceptibility test; assay type: functional; method in brief: as §1
[33] = tested on: Mycobacterium avium subsp. paratuberculosis; test: Antituberculosis activity against Mycobacterium paratuberculosis ATCC 19698 isolated from bovine assessed as lowest drug level required for killing by MGIT 960 susceptibility test; assay type: functional
Method in brief: (§3)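 M. paratuberculosis ATCC 19698 at 10^6 CFU per MGIT ParaTB tube in duplicate, drugs at final 1.0–64.0 μg/ml, 37°C in MGIT 960. Inhibition is the lowest concentration whose time to detection exceeds the 1:100 diluted-inoculum solvent control. No detectable growth means the tube never signals positive through 56 days.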

[34] = tested on: Mycobacterium avium subsp. paratuberculosis; test: Antituberculosis activity against Mycobacterium paratuberculosis UCF-5 isolated from Crohn's disease patient assessed as minimum drug level required for inhibition by MGIT 960 susceptibility test; assay type: functional; method in brief: as §1
[35] = tested on: Mycolicibacterium phlei; test: Antituberculosis activity against Mycobacterium phlei ATCC 11758 assessed as minimum drug level required for killing after 56 days by MGIT 960 susceptibility test; assay type: functional
Method in brief: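 Duplicate MGIT ParaTB tubes with egg yolk and supplement received 10^5 to 10^6 CFU and thiopurine (in 0.05 M NaOH/10 mM PBS) at final 0.5 to 64.0 μg/ml, plus 128.0 μg/ml for some strains. Tubes were incubated at 37°C in the MGIT 960. The value is the minimum concentration whose tubes never signalled positive by 56 days.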

[36] = tested on: Mycobacterium avium; test: Antituberculosis activity against Mycobacterium avium JTC981 isolated from bongo fecal sample assessed as minimum drug level required for inhibition by MGIT 960 susceptibility test; assay type: functional, Feces; method in brief: as §1
[37] = tested on: Escherichia coli; test: Antituberculosis activity against Escherichia coli ATCC 25922 clinical isolate assessed as minimum drug level required for inhibition by MGIT 960 susceptibility test; assay type: functional
[38] = tested on: Mycobacterium avium subsp. paratuberculosis; test: Antituberculosis activity against Mycobacterium paratuberculosis ATCC 19698 isolated from bovine assessed as lowest drug level producing inhibition at 10^6 CFU of inoculum by MGIT 960 susceptibility test; assay type: functional; method in brief: as §3
[39] = tested on: Mycobacterium avium; test: Antituberculosis activity against Mycobacterium avium ATCC 35712 isolated from chicken assessed as minimum drug level required for killing after 56 days by MGIT 960 susceptibility test; assay type: functional; method in brief: as §1
[40] = tested on: Mycobacterium avium subsp. paratuberculosis; test: Antituberculosis activity against Mycobacterium paratuberculosis ATCC 19698 isolated from bovine assessed as lowest drug level producing inhibition at 10^6 CFU of inoculum by agar counting method; assay type: functional
Method in brief: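 ATCC 19698 at 10^6 CFU was exposed to drug (1.0–64.0 μg/ml) in MGIT ParaTB medium at 37°C. Aliquots taken at 3 and 5 days were centrifuged, resuspended in PBS and declumped with glass beads. Serial dilutions were plated in quadruplicate on 7H10/OADC/mycobactin J and counted after 8 weeks. Inhibition is the lowest concentration giving a 2 log10 (99%) CFU reduction.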

[41] = tested on: Mycobacterium avium subsp. paratuberculosis; test: Antituberculosis activity against Mycobacterium paratuberculosis ATCC 19698 isolated from bovine assessed as minimum drug level resulting in no detectable growth at 10^6 CFU of inoculum after 56 days by MGIT 960 susceptibility test; assay type: functional; method in brief: as §3

Compound: Cn1cnc([N+](=O)[O-])c1Sc1ncnc2[nH]cnc12 [AZATHIOPRINE]
- Activity [1]: >32 µg/mL
- Activity [2]: >32 µg/mL
- Activity [3]: 2 µg/mL
- Activity [4]: >128 µg/mL
- Activity [5]: >128 µg/mL
- Activity [6]: 2 µg/mL
- Activity [7]: 4 µg/mL
- Activity [8]: >32 µg/mL
- Activity [9]: >64 µg/mL
- Activity [10]: >32 µg/mL
- Activity [11]: >64 µg/mL
- Activity [12]: >128 µg/mL
- Activity [13]: 64 µg/mL
- Activity [14]: >64 µg/mL
- Activity [15]: >32 µg/mL
- Activity [16]: >64 µg/mL
- Activity [17]: 8 µg/mL
- Activity [18]: 16 µg/mL
- Activity [19]: >64 µg/mL
- Activity [20]: >64 µg/mL
- Activity [21]: >32 µg/mL
- Activity [22]: 2 µg/mL
- Activity [23]: 16 µg/mL
- Activity [24]: 8 µg/mL
- Activity [25]: >64 µg/mL
- Activity [26]: 1 µg/mL
- Activity [27]: >128 µg/mL
- Activity [28]: >64 µg/mL
- Activity [29]: >64 µg/mL
- Activity [30]: 8 µg/mL
- Activity [31]: >128 µg/mL
- Activity [32]: >32 µg/mL
- Activity [33]: 16 µg/mL
- Activity [34]: 2 µg/mL
- Activity [35]: 32 µg/mL
- Activity [36]: >64 µg/mL
- Activity [37]: >128 µg/mL

Compound: CC[C@H]1OC(=O)[C@H](C)[C@@H](O[C@H]2C[C@@](C)(OC)[C@@H](O)[C@H](C)O2)[C@H](C)[C@@H](O[C@@H]2O[C@H](C)C[C@H](N(C)C)[C@H]2O)[C@](C)(O)C[C@@H](C)CN(C)[C@H](C)[C@@H](O)[C@]1(C)O [AZITHROMYCIN]
- Activity [1]: 2 µg/mL
- Activity [2]: 4 µg/mL
- Activity [3]: 1 µg/mL
- Activity [7]: 1 µg/mL
- Activity [8]: 2 µg/mL
- Activity [9]: 1 µg/mL
- Activity [10]: 1 µg/mL
- Activity [15]: 2 µg/mL
- Activity [18]: >0.5 µg/mL
- Activity [38]: 4 µg/mL
- Activity [21]: 4 µg/mL
- Activity [23]: 1 µg/mL
- Activity [24]: 0.5 µg/mL
- Activity [39]: 16 µg/mL
- Activity [40]: 4 µg/mL
- Activity [26]: 0.5 µg/mL
- Activity [30]: 1 µg/mL
- Activity [34]: 0.5 µg/mL
- Activity [41]: 16 µg/mL

Compound: Nc1ccc(O)c(C(=O)O)c1 [MESALAMINE]
- Activity [38]: >64 µg/mL
- Activity [40]: >64 µg/mL
- Activity [41]: >64 µg/mL
